Each structure is given as a SMILES string. The source made the active and inactive calls. The calls are words filed in the database; no cut-off is given here.

Data set [1] addresses T1, Progesterone receptor (Oryctolagus cuniculus) (UniProt P06186).
T1 sequence (whole entry): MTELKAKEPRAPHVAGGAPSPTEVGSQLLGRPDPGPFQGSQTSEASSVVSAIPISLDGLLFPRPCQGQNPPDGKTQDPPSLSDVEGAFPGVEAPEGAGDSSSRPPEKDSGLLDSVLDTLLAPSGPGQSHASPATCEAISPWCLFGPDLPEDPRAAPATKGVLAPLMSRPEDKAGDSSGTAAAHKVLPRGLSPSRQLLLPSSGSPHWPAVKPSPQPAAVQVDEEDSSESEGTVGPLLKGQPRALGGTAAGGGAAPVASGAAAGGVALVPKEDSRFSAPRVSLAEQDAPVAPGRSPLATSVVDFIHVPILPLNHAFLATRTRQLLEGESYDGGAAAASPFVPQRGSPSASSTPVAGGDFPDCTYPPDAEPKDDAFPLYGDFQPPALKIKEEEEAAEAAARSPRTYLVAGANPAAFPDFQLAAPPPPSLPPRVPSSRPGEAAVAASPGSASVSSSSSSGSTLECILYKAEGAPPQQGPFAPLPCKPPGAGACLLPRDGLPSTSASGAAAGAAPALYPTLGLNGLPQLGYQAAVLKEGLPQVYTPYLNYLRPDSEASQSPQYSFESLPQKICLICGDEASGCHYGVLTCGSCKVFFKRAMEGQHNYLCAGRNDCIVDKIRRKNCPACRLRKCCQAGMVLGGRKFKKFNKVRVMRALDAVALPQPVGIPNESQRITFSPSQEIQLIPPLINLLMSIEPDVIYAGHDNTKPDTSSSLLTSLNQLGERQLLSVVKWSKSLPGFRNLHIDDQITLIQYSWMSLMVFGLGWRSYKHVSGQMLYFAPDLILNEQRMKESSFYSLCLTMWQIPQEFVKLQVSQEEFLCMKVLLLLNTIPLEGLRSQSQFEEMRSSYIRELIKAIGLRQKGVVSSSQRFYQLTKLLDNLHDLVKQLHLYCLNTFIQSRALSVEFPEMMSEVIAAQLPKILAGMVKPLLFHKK
The data set can be described thus: Binding affinity to progesterone receptor in rabbit uterine cytosol relative to progesterone. As to conditions: Uterus.

The test system of data set [2] is Oryctolagus cuniculus. Put plainly: Antiprogestational activity in estradiol benzoate-primed rabbit at 10 to 15 mg, sc administered qd for 5 days by anti-Clauberg assay in presence of progesterone. The format is functional, organism-based. In outline: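 Immature rabbits (six) were primed with estradiol benzoate for 6 days. Each compound (10–15 mg) was then given with progesterone (0.8 mg) in sesame oil, subcutaneously, once daily for 5 days. The read-out was uterine stimulation. NICHD ran the assay.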

The nature of data set [3]: Solubility of the compound in carbon tetrachloride. The format is physicochemical.
The species named for data set [4] is Oryctolagus cuniculus. Put plainly: Progestational activity in immature rabbit assessed as uterine stimulation by Clauberg assay. The data set is classed as functional.

In data set [1], `C#C[C@]1(O)CC[C@H]2[C@@H]3CCC4=CC(=O)CC[C@@H]4[C@H]3[C@H]3CCC[C@]21C3` (racemic) gave an Activity of 136%.

In the case of `C#C[C@]1(O)CC[C@H]2[C@@H]3CCC4=CC(=O)CC[C@@H]4[C@H]3CC[C@@]21CCCOC(C)=O`, in the data set with Oryctolagus cuniculus [2], the result was inactive. Compound `C#C[C@]1(O)CC[C@H]2[C@@H]3CCC4=CC(=O)CC[C@@H]4[C@H]3CC[C@@]21CCCCl` displayed an Activity in data set [1] of 1%. Further, the result with Oryctolagus cuniculus [2] was inactive. For `C#C[C@]1(O)CC[C@H]2[C@@H]3CCC4=CC(=O)CC[C@@H]4[C@H]3CC[C@@]21CCCO` the same measures were 2% and “inactive”. On to `COc1ccc2c(c1)CCC1=C2[C@@H]2C[C@]3(CCC2O)[C@@H](OC(C)=O)CC[C@@H]13` (stereo partly drawn), for which the solubility entry in data set [3] was “Insoluble”. On to `C#C[C@]1(O)CC[C@H]2[C@@H]3CCC4=CC(=O)CC[C@@H]4[C@H]3CC[C@@]21C`, for which the Activity in data set [1] amounted to 126%. Compound `C#C[C@]1(O)CC[C@H]2[C@@H]3CCC4=CC(=O)CC[C@@H]4[C@H]3[C@@H](C)C[C@@]21CC` (racemic) registered an Activity in data set [1] of 151%.

Turning to `C#C[C@]1(O)CC[C@H]2[C@@H]3CCC4=CC(=O)CC[C@@H]4[C@H]3[C@@H](C)C[C@@]21C`, the Activity in data set [1] came to 390%. For the compound `C#C[C@]1(O)CC[C@H]2[C@@H]3CCC4=CC(=O)CC[C@@H]4[C@H]3CC[C@@]21CCCOC(=O)CBr`, the Activity in data set [1] was 2%. Moreover, the result in the data set on Oryctolagus cuniculus [2] was inactive. With `C#C[C@]1(O)CC[C@H]2[C@@H]3CCC4=CC(=O)CC[C@@H]4[C@H]3CC[C@@]21CCC=O`, the values for the Activity (in data set [1]; in the data set filed under Oryctolagus cuniculus [4]) were 21% and 5%, respectively. In the data set on Oryctolagus cuniculus [2], the result was inactive. `C#CC1(O)CC[C@H]2[C@@H]3CCC4=CC(=O)CC[C@@H]4[C@H]3CC[C@@]21CC` (mixture of isomers): the Activity in data set [1] came to 206%. In the case of `C#C[C@]1(O)[C@H]2CCC[C@@]13CC[C@H]1[C@@H](CCC4=CC(=O)CC[C@@H]41)[C@@H]3C2` (racemic), the Activity in data set [1] came out at 1%. Besides, the outcome in the data set on Oryctolagus cuniculus [2] was inactive.

The values are drawn from ChEMBL document CHEMBL3244114, “Synthesis of 11 beta,13 beta- and 13 beta,16 beta-propano steroids: probes of hormonal activity” (J Med Chem, 1979).
